# The source made the active and inactive calls.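 The calls were made as follows, unless noted: active = viability at or under a set limit in both replicates, limit being median viability minus 3 SD (cut at about 48% in these data, passing the limit was not always enough); inconclusive = at or under the limit in just one replicate; inactive = at or above the limit in both replicates.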
# Experiments:
# [1] = reducers of endogenous Her2 protein level, primary screen, SKBR3 breast tumor cells, AlphaScreen, ATP viability (AID 461;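 active = Her2 level under about 52% in both replicate screens, with viability over 70% of control, limit read from the data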;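 as to Her2 level: lower value means less Her2 protein in the cells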;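 as to viability: percent of carrier control wells set as 100% viability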); settings: 18-24 h, measured here: SKBR3 viability, ATP luminescence, at 10 µM
# [2] = target: Receptor tyrosine-protein kinase erbB-2 (Homo sapiens) (UniProt P04626); assay: as above; settings: 18-24 h, at 10 µM, stronger effect = lower value
# [3] = SK-BR-3 cell growth inhibitors, pilot screen, 24 h, human (AID 572;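 active = viability at or below 10% of carrier control in both of two separate runs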;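 also: compound exposure lasted between 18 and 24 h rather than exactly 24 h; 100% = carrier-treated control wells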); settings: SK-BR-3 viability, CellTiter-Glo luminescence, at 10 µM, stronger effect = lower value
# [4] = HUVEC growth inhibition – cell-based, human, primary screen (AID 575;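 active = viability at or below 30% in both replicate assays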;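 also: 100% = median of untreated cell wells with 0.1% DMSO on each plate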); settings: HUVEC proliferation, CellTiter-Glo luminescence, 72 h; at 10 µM; stronger effect = lower value
# Summary of the method: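 Test system – primary HUVEC, no more than 12 passages · Dosing – one dose, 10 µM final, 0.1% DMSO · Times – 72 h treatment at 37 °C · Measured by – ATP-based CellTiter-Glo luminescent read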
# [5] = growth inhibitors of H69AR lung tumor, primary screen, human, duplicate replicates (AID 580); settings: H69AR lung tumor cells viability, ATP luminescence, 72 h; at 10 µM; stronger effect = lower value;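 also: 100% = mean luminescence of untreated wells and 0% = no signal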
# [6] = reversal of MRP1-mediated doxorubicin resistance, pilot screen, H69AR cells, doxorubicin co-treatment (AID 601;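 active = viability loss from added drug above about 55%, and viability with drug at most 40%, in both replicates, limit read from the data, passing the limit was not always enough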); settings: CellTiter-Glo, 72 h, at 10 µM; for differential viability (reversal): stronger effect = higher value
# [7] = 384-well plate pilot, post-Golgi transport modulator project, inhibition of yeast transport mutant growth (AID 636; in the data active = inhibition above about 31%); settings: absorbance 615 nm, about 18 h, stronger effect = higher value
# [8] = growth suppression of yeast trafficking mutant, preliminary HTS, modulators of trafficking downstream of Golgi apparatus project, 1536-format plate, OD 615 nm (AID 637; in the data active = inhibition above about 30%); settings: yeast transport mutant growth, absorbance 615 nm, 18 h; stronger effect = higher value
# [9] = H69AR cells + 2 uM doxorubicin, measured here: viability with 2 uM doxorubicin, stronger effect = lower value
# [10] = H69AR cells, compound alone cytotoxicity
# Sequence of Receptor tyrosine-protein kinase erbB-2 (Homo sapiens) (P04626 whole entry, looked up): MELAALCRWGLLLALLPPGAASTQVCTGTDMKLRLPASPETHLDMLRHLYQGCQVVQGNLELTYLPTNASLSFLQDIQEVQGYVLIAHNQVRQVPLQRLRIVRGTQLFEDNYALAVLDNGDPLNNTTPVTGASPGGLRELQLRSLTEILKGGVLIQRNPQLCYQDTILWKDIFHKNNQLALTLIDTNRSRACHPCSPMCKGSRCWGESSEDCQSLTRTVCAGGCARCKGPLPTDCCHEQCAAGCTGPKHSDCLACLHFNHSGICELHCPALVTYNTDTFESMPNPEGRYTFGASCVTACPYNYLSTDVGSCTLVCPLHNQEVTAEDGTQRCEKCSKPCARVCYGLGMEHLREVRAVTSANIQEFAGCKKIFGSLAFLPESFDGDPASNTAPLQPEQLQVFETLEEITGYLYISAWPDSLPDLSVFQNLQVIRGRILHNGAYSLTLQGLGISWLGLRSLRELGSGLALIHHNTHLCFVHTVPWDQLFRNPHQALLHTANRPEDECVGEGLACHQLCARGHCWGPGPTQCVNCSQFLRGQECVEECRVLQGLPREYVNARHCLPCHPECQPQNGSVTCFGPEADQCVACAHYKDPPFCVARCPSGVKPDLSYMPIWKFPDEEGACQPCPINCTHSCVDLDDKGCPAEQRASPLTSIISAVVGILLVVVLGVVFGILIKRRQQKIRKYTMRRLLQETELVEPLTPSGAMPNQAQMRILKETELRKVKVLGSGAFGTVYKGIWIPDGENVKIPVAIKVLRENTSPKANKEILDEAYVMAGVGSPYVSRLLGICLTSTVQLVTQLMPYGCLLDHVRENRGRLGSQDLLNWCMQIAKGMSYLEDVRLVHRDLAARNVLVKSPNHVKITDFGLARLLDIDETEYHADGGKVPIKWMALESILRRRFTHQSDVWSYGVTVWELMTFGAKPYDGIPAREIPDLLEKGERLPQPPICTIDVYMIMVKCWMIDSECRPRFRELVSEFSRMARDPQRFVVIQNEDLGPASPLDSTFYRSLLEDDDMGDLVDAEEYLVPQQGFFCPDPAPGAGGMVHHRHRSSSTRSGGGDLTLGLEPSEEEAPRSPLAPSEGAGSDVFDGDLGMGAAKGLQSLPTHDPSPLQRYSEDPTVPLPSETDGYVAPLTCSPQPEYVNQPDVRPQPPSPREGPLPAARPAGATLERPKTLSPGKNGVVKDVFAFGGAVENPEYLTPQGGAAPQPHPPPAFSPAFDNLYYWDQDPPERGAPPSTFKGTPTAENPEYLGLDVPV
Compound,viability [1] [%],Her2 level [2],viability [3],viability [4],viability [5],differential viability (reversal) ([6]; H69AR cells + 2 uM doxorubicin),"viability [6, 9] [%]","viability [6, 10] [%]",inhibition [7],inhibition [8]
Cc1ccc2[nH]c(=O)c(CN(CCCN3CCOCC3)C(=O)Nc3cccc(Cl)c3)cc2c1,75.5,75% (inactive),75.5% (inactive),47% (inactive),55.4% (inactive),5.47% (inactive),49.9,55.4,-3.33% (inactive),2.13% (inactive)
COC(=O)c1ccc(NC(=O)C2CC(=O)N(c3cc(C)ccc3C)C2)cc1 (stereo not given),97,99.5% (inactive),97% (inactive),96.3% (inactive),89.8% (inactive),3.6% (inactive),86.2,89.8,-1.76% (inactive),13.7% (inactive)
Cc1cc(Nc2ccc(N3CCC(C)CC3)cc2)n2ncnc2n1,100,110% (inactive),100% (inactive),101% (inactive),77.6% (inactive),-1.35% (inactive),79,77.6,5.62% (inactive),3.02% (inactive)
COc1ccc(S(=O)(=O)n2ccnc2)c2cccnc12,94.5,110% (inactive),94.5% (inactive),90.7% (inactive),96.1% (inactive),-0.965% (inactive),97.1,96.1,-2.13% (inactive),-4.1% (inactive)
COCCNC(=O)c1c(N)n(CCC2=CCCCC2)c2nc3ccccc3nc12,102,92% (inactive),102% (inactive),78.3% (inactive),89% (inactive),10.8% (inactive),78.2,89,-6.03% (inactive),-2.38% (inactive)
CCN(CCNC(=O)C1CCN(S(=O)(=O)CC)CC1)c1ccccc1,124,92.5% (inactive),124% (inactive),112% (inactive),95.7% (inactive),6.31% (inactive),89.4,95.7,-7.84% (inactive),-8.33% (inactive)
Nc1ccc(-c2ccc(N)cc2C(F)(F)F)c(C(F)(F)F)c1,94,80% (inactive),94% (inactive),75.1% (inactive),68.6% (inactive),-13.7% (inactive),82.3,68.6,-0.65% (inactive),-0.66% (inactive)
CCOC(=O)N1CCN(C(=O)c2n[nH]c(=O)c3ccccc23)CC1,85,101% (inactive),85% (inactive),95.1% (inactive),91.6% (inactive),1.86% (inactive),89.8,91.6,-1.6% (inactive),19% (inactive)
Cc1cc(NC(=O)Cn2cnc3c2c(=O)n(C)c(=O)n3C)n(-c2ccccc2)n1,116,93% (inactive),116% (inactive),117% (inactive),108% (inactive),8.22% (inactive),99.3,108,-7.97% (inactive),0.83% (inactive)
COCCCNC(=O)CCc1nc2cccnc2n1Cc1ccc(OC)cc1,110,106% (inactive),110% (inactive),115% (inactive),99.2% (inactive),4.86% (inactive),94.3,99.2,-7.03% (inactive),1.83% (inactive)
CCOc1ccc(Nc2nc(Cc3nnc(SCC(N)=O)o3)cs2)cc1,106,88% (inactive),106% (inactive),89.8% (inactive),93.6% (inactive),13.2% (inactive),80.4,93.6,-6.1% (inactive),-2.7% (inactive)
CCNC(=O)N(C)c1nncnc1C(=O)NC,85,88% (inactive),85% (inactive),89.8% (inactive),95.8% (inactive),6.2% (inactive),89.6,95.8,-3.6% (inactive),5.57% (inactive)
Cc1ccc(S(=O)(=O)N(CC(=O)N2CCC(C(N)=O)CC2)c2cccc(C(F)(F)F)c2)cc1,99.5,120% (inactive),99.5% (inactive),87.8% (inactive),82.9% (inactive),-6.52% (inactive),89.4,82.9,-3.33% (inactive),5% (inactive)
Cc1cc(C)cc(N2CCCn3c2nc2c3c(=O)n(CCN3CCOCC3)c(=O)n2C)c1,101,81% (inactive),101% (inactive),97.2% (inactive),83.3% (inactive),-0.035% (inactive),83.3,83.3,-7.2% (inactive),-3.44% (inactive)
CCN(C#N)c1nc(NC(C)C)nc(NC(C)C)n1,96.5,93% (inactive),96.5% (inactive),97.6% (inactive),93.6% (inactive),4.81% (inactive),88.8,93.6,-4.46% (inactive),-7.17% (inactive)
CCn1c(COc2cccc3ccccc23)nnc1SCC(N)=O,96,75% (inactive),96% (inactive),91% (inactive),91.1% (inactive),13% (inactive),78.2,91.1,-4.21% (inactive),0.18% (inactive)
O=C(Nc1ccc(O)cc1)C1CCCN1S(=O)(=O)c1ccc(F)cc1 (stereo not given),97.5,92% (inactive),97.5% (inactive),91.6% (inactive),97.3% (inactive),2.53% (inactive),94.7,97.3,-1.47% (inactive),1.64% (inactive)
Cc1ccc(C)c(N2CCN(S(=O)(=O)c3ccc4c(c3)OCCO4)CC2)c1,97.5,96.5% (inactive),97.5% (inactive),99.2% (inactive),106% (inactive),4.96% (inactive),101,106,-4.81% (inactive),-3.97% (inactive)
COCCOC(=O)c1c(C)nc(SCC(=O)Nc2ccc(OC)cc2)c(C#N)c1-c1ccco1,108,87.5% (inactive),108% (inactive),73.9% (inactive),91% (inactive),14.7% (inactive),76.3,91,-2.63% (inactive),-5.97% (inactive)
Cn1c2c(c(=O)n(C)c1=O)C(CC(=O)Nc1ccccc1)C(=O)N2 (stereo not given),106,78.5% (inactive),106% (inactive),106% (inactive),108% (inactive),21.8% (inactive),86.4,108,-2.97% (inactive),8.57% (inactive)
N#CC1=C(N)Oc2n[nH]c(-c3cccs3)c2C1c1cccs1 (stereo not given),96.5,79.5% (inactive),96.5% (inactive),81.4% (inactive),83.8% (inactive),-2.47% (inactive),86.3,83.8,-3.73% (inactive),-1.31% (inactive)
COC(=O)CC1SC(=O)NC1=O (stereo not given),110,120% (inactive),110% (inactive),102% (inactive),105% (inactive),10.4% (inactive),94.6,105,1.05% (inactive),-7.21% (inactive)
CCOC(=O)C1=C(c2ccccc2)Nc2nc(C)nn2C1c1cccc(OC)c1OC (stereo not given),111,130% (inactive),111% (inactive),90.6% (inactive),90.2% (inactive),36.8% (inactive),53.4,90.2,-2.24% (inactive),-0.66% (inactive)
Cc1cc(C(=O)NCCN2CCN(c3cccc(Cl)c3)CC2)n(-c2ccccc2)n1,98,91.5% (inactive),98% (inactive),42.3% (inactive),23.7% (active),-24.5% (inactive),48.2,23.7,-4.8% (inactive),-1.48% (inactive)
CCn1nccc1C(=O)Nc1cc(Cl)ccc1Cl,102,97.5% (inactive),102% (inactive),89.3% (inactive),112% (inactive),24.9% (inactive),86.7,112,-5.66% (inactive),-2% (inactive)
O=C(COC(=O)c1ccc(S(=O)(=O)Nc2ccccc2)cc1)NCCN1C(=O)CSC1=O,107,108% (inactive),107% (inactive),100% (inactive),95.3% (inactive),9.27% (inactive),86,95.3,-5.07% (inactive),-3.93% (inactive)
Cc1ccc(C(=O)CCC2CCCC2=O)cc1 (stereo not given),90.5,102% (inactive),90.5% (inactive),111% (inactive),89% (inactive),0.57% (inactive),88.4,89,-4.73% (inactive),-2.67% (inactive)
O=S(=O)(c1ccccc1)c1nc(-c2ccco2)oc1NCCCN1CCOCC1,91,100% (inactive),91% (inactive),84.6% (inactive),95.4% (inactive),-1.43% (inactive),96.8,95.4,-1.73% (inactive),-3.23% (inactive)

# From PubChem BioAssay
